# Experimental data published in publication PMC5679172 (The Journal of Experimental Medicine, 2017).
# Tests used:
# Format in all cases: cell-based, mouse
# [1] = system: LPS-induced priming; experiment: LPS-induced priming in BMDMs; settings: for LPS-induced TNF-α production or pro–IL-1β expression: BMDMs treated with inhibitor before LPS stimulation
# [2] = system: potassium efflux; experiment: intracellular potassium detection in BMDMs; settings: LPS-primed Nlrp3−/− BMDMs
# Outline: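 BMDMs plated overnight and primed with LPS 50 ng/ml for 3 h, then given test compound for 30 min and nigericin for 30 min. […] Intracellular K+ quantified by ICP optical emission spectrometry with yttrium as internal standard.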
# [3] = system: chloride efflux; experiment: intracellular chloride detection in BMDMs; settings: LPS-primed Nlrp3−/− BMDMs
# Outline: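 BMDMs plated overnight and primed with LPS 50 ng/ml for 3 h, then given test compound for 30 min and nigericin for 15 min. Cells lysed in water for 15 min at 37°C and spun at 10,000 g for 5 min. Supernatant mixed with MQAE and signal read on a plate reader. Residual extracellular chloride subtracted using a control.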
# [4] = system: NLRC4 inflammasome; experiment: Salmonella infection-induced NLRC4 inflammasome activation in BMDMs; settings: LPS-primed BMDMs, IL-1β ELISA
# Outline: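 BMDMs plated at 5 × 10^5/ml and primed next day with LPS 50 ng/ml for 3 h. Test compound added for 30 min, then cells infected with Salmonella typhimurium for 4 h. Supernatant IL-1β measured by ELISA.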
# [5] = system: AIM2 inflammasome; experiment: cytosolic poly; settings: LPS-primed BMDMs, cytosolic double-stranded DNA poly(dA:dT), IL-1β ELISA
# Outline: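 BMDMs plated at 5 × 10^5/ml and primed next day with LPS 50 ng/ml for 3 h. Test compound added for 30 min, then poly(dA:dT) (0.5 µg/ml) delivered by lipofection for 4 h. Supernatant IL-1β measured by ELISA.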
Structure (SMILES),LPS-induced TNF-α production or pro–IL-1β expression [1],nigericin-induced potassium efflux (decrease of intracellular potassium) [2],nigericin-induced chloride efflux (decrease of intracellular chloride) [3],LPS-induced priming effects ([1]; BMDMs),NLRC4 inflammasome activation [4],AIM2 inflammasome activation [5]
Cc1ccc(S(=O)(=O)/C=C/C#N)cc1 [BAY 11-7082],could suppress,,,,,
"CC(O)CC(=O)O (stereo not drawn) [BHB, β-hydroxybutyrate]",could suppress,could suppress,,,,
CC(C)(O)c1coc(S(=O)(=O)NC(=O)Nc2c3c(cc4c2CCC4)CCC3)c1 [MCC950],,could not,could inhibit,no effect,,
O=C(O)c1ccccc1Nc1cccc(C(F)(F)F)c1 [flufenamic acid],could suppress,could not,blocked,,,
O=C(/C=C/c1ccc(O)cc1)c1ccc(O)cc1O [isoliquiritigenin],could suppress,,,,,
Cc1cccc(Nc2ccccc2C(=O)O)c1C [mefenamic acid],could suppress,,,,,
C=C1C(=O)O[C@H]2[C@H]1CC/C(C)=C/CC[C@@]1(C)O[C@@H]21 [parthenolide],could suppress,,,,could also inhibit,could also inhibit
C[S+]([O-])CCCCN=C=S (centres unmarked) [sulforaphane],could suppress,,,,could also inhibit,could also inhibit
